One may read the IC50 as the midpoint of a concentration-inhibition curve.

Data set [1] deals with Schistosoma mansoni. Description: Antischistosomal activity against Schistosoma mansoni NTS incubated for 72 hrs. Format: functional, organism-based. The method, boiled down:
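NTS from mechanically transformed cercariae (Liberian strain), 100 per well in Medium 199 + 5% iFCS, penicillin/streptomycin, preincubated 12–24 h at 37°C, 5% CO2. Exposed to 0.37–90 μg/ml (threefold steps) for 72 h. Scored microscopically on a viability scale (death, motility, morphology). DMSO control; duplicates, at least three experiments; IC50 from viability scores.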

Data set [2] relates to Schistosoma mansoni. Description: Antischistosomal activity against adult Schistosoma mansoni schistosomes incubated for 72 hrs. It counts as functional, organism-based.
In the next data set the test system is L6. Description: Cytotoxicity against rat L6 cells incubated for […] hrs by Alamar blue assay. It counts as cell-based. For orientation: Resazurin is reduced to fluorescent resorufin, in cell work by metabolically active cells.
Data set [3] is described as follows: Selectivity index, ratio of IC50 for rat L6 cells to IC50 for adult Schistosoma mansoni schistosomes. The procedure, abridged: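 Ratio of L6 IC50 to adult S. mansoni IC50, both from the assays above.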
The next data set concerns HeLa. Description: Cytotoxicity against human HeLa cells incubated for 48 hrs by resazurin dye reduction assay. Format: cell-based.
A further data set deals with MRC5. Description: Cytotoxicity against human MRC5 cells incubated for 48 hrs by resazurin dye reduction assay. It counts as cell-based. Conditions: MRC5, 48 h.
Data set [4] is described as follows: Selectivity index, ratio of IC50 for human MRC5 cells to IC50 for human HeLa cells. Format: cell-based. Conditions: MRC5 cells versus HeLa cells, read-out: Ratio IC50.
For data set [5], the system named is Schistosoma mansoni. Description: Antischistosomal activity against adult Schistosoma mansoni infected NMRI mouse adult infection model assessed as reduction in total worm burden at 400 mg/kg administered as single dose starting from 49 days post infection. Set-up: scale not given: the % may be the effect or the level left. It counts as functional. The procedure, abridged: (§1)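 Mice infected subcutaneously with ~100 S. mansoni cercariae (Liberian strain). At day 49 post infection, groups of 4 NMRI mice received a single oral 400 mg/kg dose; 8–10 untreated controls. Total and female worm burden reductions calculated against untreated controls.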

The subject of data set [6] is Schistosoma mansoni. The data set can be described thus: Antischistosomal activity against adult Schistosoma mansoni infected NMRI mouse adult infection model assessed as reduction in female worm burden at 400 mg/kg administered as single dose starting from 49 days post infection. It counts as functional. Set-up: scale not given: the % may be the effect or the level left. The procedure, abridged: as §1

Data set [7] has as its system Schistosoma mansoni. The data set can be described thus: Antischistosomal activity against adult Schistosoma mansoni infected NMRI mouse juvenile infection model assessed as reduction in total worm burden at 400 mg/kg administered as single dose starting from 21 days post infection. Details: scale not given: the % may be the effect or the level left. Format: functional. The method, boiled down:
(§2)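 Juvenile model: NMRI mice infected with ~100 cercariae were given a single oral 400 mg/kg dose on day 21 post infection. Dissected four weeks after treatment, worms sexed and counted. Total and female burden reductions calculated against untreated controls.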

The subject of data set [8] is Schistosoma mansoni. The data set can be described thus: Antischistosomal activity against adult Schistosoma mansoni infected NMRI mouse juvenile infection model assessed as reduction in female worm burden at 400 mg/kg administered as single dose starting from 21 days post infection. It counts as functional. Details: scale not given: the % may be the effect or the level left. The procedure, abridged: as §2

As for `C[C@]12OO[C@](C)(OO1)C2C12CC3CC(CC(C3)C1)C2` (stereo partly specified), the IC50 with Schistosoma mansoni [1] was 0.1 µM; with Schistosoma mansoni [2] it was 0.3 µM; in the data set on L6 it was 1.7 µM; in the data set on HeLa it was 0.4 µM; with MRC5 it was 1.2 µM. For the same molecule, the “Ratio IC50” value in data set [3] is given as 5.7. For the same molecule, the selectivity ratio in data set [4] is 2. Moreover, the Activity is given as 75.4% with Schistosoma mansoni [5], 77.8% in the data set on Schistosoma mansoni [6], 43.1% in the data set on Schistosoma mansoni [7] and 50% in the data set on Schistosoma mansoni [8].
